EBI2 antag – antagonists of human EBI2 receptor; P32249; EBI2 beta-arrestin recruitment, luminescence, 7a,25-OHC stimulated; inhibition, % at 5 µM; actives 0.81% (n = 360,000); AID 651636; in the data active = inhibition above about 38%;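 also: enzyme fragment complementation signal reports receptor beta-arrestin coupling in cells; 0% = agonist plus DMSO wells and 100% = wells without agonist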
Target sequence (P32249 whole entry, looked up, the tested form may be a part): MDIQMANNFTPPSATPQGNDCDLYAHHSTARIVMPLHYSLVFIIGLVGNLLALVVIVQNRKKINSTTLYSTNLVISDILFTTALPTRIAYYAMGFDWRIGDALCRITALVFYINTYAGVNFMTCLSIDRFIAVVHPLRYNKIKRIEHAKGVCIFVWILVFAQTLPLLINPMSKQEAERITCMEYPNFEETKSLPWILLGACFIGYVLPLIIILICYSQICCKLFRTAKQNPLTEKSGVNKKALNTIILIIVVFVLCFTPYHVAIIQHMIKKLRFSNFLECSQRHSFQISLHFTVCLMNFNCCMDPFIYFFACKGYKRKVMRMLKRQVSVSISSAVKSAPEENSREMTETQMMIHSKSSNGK
SENP1 FRET inh – blocks the human SENP1 SUMO protease catalytic domain. Q9P0U3. recombinant SENP1 catalytic domain, CyPet-SUMO1-YPet FRET cleavage. inhibition, % at 10 µM. actives 0.21% (n = 360,000). AID 624204;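 active = inhibition at least 30% at 10 µM, raw YFP signal under a set limit, fluorescence ratio 0.5 to 1.5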;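 also: 0% = enzyme with DMSO and 100% = no enzyme wells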
Target sequence (Q9P0U3 419-644 limits assumed): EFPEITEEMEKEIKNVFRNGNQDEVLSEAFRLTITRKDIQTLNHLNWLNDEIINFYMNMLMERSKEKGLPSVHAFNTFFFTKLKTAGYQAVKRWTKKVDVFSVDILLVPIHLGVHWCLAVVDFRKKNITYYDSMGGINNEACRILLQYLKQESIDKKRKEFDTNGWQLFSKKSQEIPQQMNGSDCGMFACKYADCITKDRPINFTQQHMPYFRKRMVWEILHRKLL
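Controls: no-enzyme wells low, DMSO-plus-enzyme wells high control. Test system: human recombinant His6-tagged SENP1 catalytic domain enzyme. Reagent: SFCypet-SUMO1-SFYpet FRET protein substrate, 25 nM final. Doses: one dose per compound, 10 µM, 0.5% DMSO. Detection: FRET, CFP and YFP emission. Timing: 50 min reaction at room temperature.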
MPTP block – inhibitors of mitochondrial permeability transition pore. isolated mouse mitochondria, Ca2+ swelling absorbance, 30 min. inhibition, % at 10 µM. actives 1.4% (n = 360,000). AID 602449;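 active = inhibition of 50% or more, scaled per plate between neutral and stimulator controls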;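 also: 0% = DMSO wells given calcium and 100% = 1 mM EGTA wells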
GRIN3A LBD mod – modulates the human NR3A ligand-binding domain; AID 1259313; Tm shift relative to glycine control, % at 25 µM; actives 2.5% (n = 340,000); NR3A LBD differential scanning fluorimetry, Tm shift; 0% = protein alone, 100% = glycine-bound protein;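 active = melting temperature shift of at least 10% of the positive control shift, at one fixed dose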
Numbers without * were called inactive; nt = no result shown. Sampled rows, rich in hits. Any-hit rate of the full collection: about 4.4%.

SMILES	EBI2 antag	SENP1 FRET inh	MPTP block	GRIN3A LBD mod
O=C(Nc1ccccc1C(=O)N1CCCCC1)NC1CCCCC1	-8.9	1.7	-1.8	0.8
O=c1c(O)c(-c2ccc(O)c(O)c2)oc2cc(O)cc(O)c12	-8.8	64.4	4.8	22.0*
O=C(/C=C/c1ccc2c(c1)OCO2)Nc1nc2ccc(F)cc2s1	-8.0	-2.8	2.2	0.3
O=C(O)CS(=O)(=O)c1ccc(Oc2ccc(S(=O)(=O)CC(=O)O)cc2)cc1	nt	nt	nt	11.1*
Cc1ccccc1CN1CCNC(=O)C1CC(=O)NCCN1CCCCC1=O (stereo not drawn)	-14.2	-10.0	0.0	11.1*
Cn1c(CNC(=O)CNC(=O)c2ccc(C(C)(C)C)cc2)cc(=O)n(C)c1=O	-3.1	0.6	-0.5	-1.4
Cc1ccc(C(=O)CC(=O)COc2ccc(Cl)cc2)cc1	38.5	1.7	-0.7	-2.9
CC(C)c1c(C(=O)N/N=C/c2cccc(OCc3ccc(F)cc3)c2)nnn1-c1nonc1N	-9.2	0.2	6.4	26.9*
COc1ccc(NC(=O)NCCC2=CCCCC2)cc1	7.3	-0.7	1.8	30.6*
Cc1nn(-c2ccccc2)c(/N=C/c2ccc(O)cc2)c1-c1ccccc1	-7.5	-4.5	24.4	26.1*
O=C(NCCc1ccc(C(F)(F)F)cc1)C1CCC(=O)N(CCc2cccc(F)c2)C1 (stereo not drawn)	6.9	1.2	0.5	14.4*
O=C(Oc1ccccc1/C=C\C(=O)c1cc2ccccc2o1)c1ccccc1	47.7*	0.3	7.0	-9.0
CN(C)C=NC(=O)c1ccc([N+](=O)[O-])c(CS(=O)(=O)c2ccc(Cl)cc2)c1	6.0	-1.6	0.6	12.5*
Brc1ccc(/C=N/Nc2ccccc2)cc1	5.8	-1.0	6.4	20.4*
CCOC(=O)C1(CC2CCCCO2)CCN(S(=O)(=O)c2ccc(OC)cc2)CC1 (stereo not drawn)	-0.8	-1.0	1.5	-0.6
O=C(O)c1cccc(-c2ccc(/C=N/Nc3ccc([N+](=O)[O-])cc3)o2)c1	0.4	-49.3	8.6	11.7*
NNC(=O)C(=O)Nc1ccc(Cl)c(Cl)c1	-11.0	0.6	0.6	3.3
CSc1ccccc1NC(=S)Nc1ccc(S(N)(=O)=O)cc1	-8.8	0.1	3.8	0.7
CCOC(=O)c1[nH]c(C)c(CN(CCc2ccc(OC)c(OC)c2)C(=O)CCCC(=O)O)c1C	-1.3	2.0	-0.4	14.6*
COc1cccc(/C=N/NC(=O)c2nnn(-c3nonc3N)c2C(C)C)c1	-1.0	3.2	0.3	25.5*
CC(C)(C)c1ccc(/C=C2/SC(N3CCCC3)=NC2=O)cc1	-31.8	0.4	7.2	-0.9
CCn1c2ccccc2c2cc(NC(=O)c3ccc(C)c([N+](=O)[O-])c3)ccc21	2.3	6.7	5.6	7.1
Cc1nc2ccc(NC(=O)c3ccc([N+](=O)[O-])cc3[N+](=O)[O-])cc2s1	-6.0	2.4	1.8	-0.2
Cc1cc(C)c2c3c(c(-c4ccccc4)n2n1)c(=O)n(C)c(=O)n3C	-11.0	6.5	-0.7	1.4
O=C(N/N=C/c1ccco1)c1cccc(S(=O)(=O)Nc2ccccc2Cl)c1	-4.6	-0.4	-5.5	-1.5
SMILES	EBI2 antag	SENP1 FRET inh	MPTP block	GRIN3A LBD mod
CC1CCCCN1C(=O)CSc1nnc2c(n1)[nH]c1ccccc12 (stereo not drawn)	4.4	0.1	0.8	1.1
COc1ccc(CN2CCC(N3CC(C)OC(C)C3)CC2)c(OC)c1OC (stereo not drawn)	5.2	-1.0	0.4	-0.9
COC1CCCCC1NS(=O)(=O)c1ccccc1 (stereo not drawn)	-2.5	0.9	1.0	18.4*
CC(=O)N1CCOc2ccc(S(=O)(=O)N3CCC(C(=O)Nc4ccc(F)cc4)CC3)cc21	-7.3	0.0	-2.4	3.7
CCOCCCNC(=O)C1(O)c2cc(Br)ccc2NC(=O)N1c1ccc(CC)cc1 (stereo not drawn)	3.8	2.1	-1.4	17.8*
CCCc1cc(-c2n[nH]c(C)c2-c2ccc(C(=O)OCC)o2)c(O)cc1O	9.1	-0.2	1.1	34.7*
O=C(N/N=C/c1ccc([N+](=O)[O-])o1)C(=O)Nc1ccc(C(=O)O)cc1	4.8	-2.3	1.1	-0.8
c1ccc(-c2cc(-c3ccccc3)on2)cc1	8.1	0.5	1.0	30.1*
O=C(Nc1nccs1)c1ccc(-c2ccc(F)cc2)o1	5.2	-0.6	0.9	-16.8
CC(=O)c1cc(F)c(N2CCN(C(=O)COc3ccc(F)cc3)CC2)cc1C	28.4	-1.0	-0.7	0.8
O=C(N/N=C\c1cc(Cl)ccc1O)c1ccc(S(=O)(=O)N2CCCCC2)cc1	48.7*	51.0*	13.0	-0.7
O=C(COc1ccccc1)N1CCN(c2ncccn2)CC1	23.9	-0.6	-0.8	-2.0
COc1ccc(/C=N/NC(=O)c2ccc(NC(=O)c3ccccc3Br)cc2)cc1	3.5	4.2	-0.6	26.7*
Brc1ccc(-c2csc(Nc3nc(-c4ccc(Br)cc4)cs3)n2)cc1	6.8	-4.9	0.3	32.2*
CCOc1ccc(NC(=O)COC(=O)Cc2ccsc2)cc1	-18.6	-0.9	-0.1	34.5*
O=C(Nc1ccc(-c2nc3ccccc3o2)cc1)c1ccc2c(c1)OCO2	8.0	-2.3	-3.2	24.7*
Clc1ccc2c(c1)nc1n2CCCC1	1.8	2.9	-0.6	15.0*
Cc1ccc(S(=O)(=O)NCC2CCCO2)cc1 (stereo not drawn)	-0.8	0.8	1.7	-1.0
O=C(N/N=C/c1cccs1)c1cccc(S(=O)(=O)Nc2ccc(Cl)cc2)c1	4.2	3.0	10.2	28.1*
CC(O)C(NS(=O)(=O)c1ccc(Cl)cc1)C(=O)OCC(=O)N1CCN(c2ccccc2)CC1 (stereo not drawn)	-1.4	1.2	-1.8	-0.5
CC(=O)c1ccc(NC(=S)N(C)C2CCN(C)CC2)cc1	-13.6	2.1	-12.7	19.6*
CCOCCCNC(=O)C1(O)c2ccccc2NC(=O)N1c1ccc(Cl)cc1 (stereo not drawn)	-2.5	1.7	6.7	12.0*
O=C(c1ccc(-c2ccccc2)cc1)N1CCN(c2nc3ccccc3o2)CC1	8.1	1.9	3.7	-2.9
CC1CCN(C(=O)CCc2nnc(-c3ccccc3)o2)CC1	4.5	0.6	-0.3	-1.2
CC(CC(=O)Nc1ccc(S(=O)(=O)N2CCOCC2)cc1)c1ccccc1 (stereo not drawn)	-6.3	2.5	3.3	-0.9
SMILES	EBI2 antag	SENP1 FRET inh	MPTP block	GRIN3A LBD mod
O=C(c1ccccc1)c1ccc(OCCn2cnc3ccccc3c2=O)cc1	-4.1	0.1	-1.9	-0.1
Cn1c2ccc(F)cc2c2nnc(SCCN3CCOCC3)nc21	0.8	0.7	0.3	1.7
Cc1nc2ccc(NC(=O)COc3ccccc3C)cc2s1	-0.2	-4.1	-0.7	31.5*
O=C(CSc1nc2ccc(NC(=O)CSc3nnnn3Cc3ccccc3)cc2s1)Nc1ccccc1	-13.8	-4.7	13.4	17.5*
C(=N\Nc1nc(N2CCCCC2)nc(N2CCCCC2)n1)/c1c[nH]c2ccccc12	16.9	1.7	4.0	10.1*
O=C(NC(Cc1c[nH]c2ccccc12)C(=O)Nc1ccc(F)c([N+](=O)[O-])c1)c1cccs1 (stereo not drawn)	8.4	1.2	4.2	5.2
Cc1ccc(NC(=O)COC(=O)c2ccc(OC(F)F)cc2)cc1S(=O)(=O)N1CCCCC1	3.7	4.7	0.4	1.1
COC(=O)c1ccc(CSc2nc3ccccc3c(=O)n2CC(C)C)o1	-7.0	0.8	2.0	20.4*

Assay outcomes (PubChem)
